Molecules are shown by their SMILES. Where a SMILES comes first, the peptide text is derived from it. [ ]: non-standard residue; d: D form. The star is where a group is joined. ProΨ(CH2NH)PheNH2 = NC(=O)[C@H](Cc1ccccc1)NC[C@@H]1CCCN1*; dProψ(CH2NH)PheNH2 = NC(=O)[C@H](Cc1ccccc1)NC[C@H]1CCCN1*; Desaminotyrosyl = O=C(CCc1ccc(O)cc1)*; Hydrocinnamoyl = O=C(CCc1ccccc1)*; Sar = CNCC(=O)O

The target of this experiment is Gastrin-releasing peptide receptor (Mus musculus) (UniProt P21729). Description: Inhibition of 6 nM bombesin induced [3H]thymidine incorporation measured in swiss 3T3 cells using a mitogenicity assay. The experiment is classed as functional, cell-based. In outline: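 Density-arrested quiescent Swiss 3T3 monolayers treated in triplicate with test peptide (generally log dilutions) plus 6 nM bombesin for 18 h, then pulsed 2 h with 0.5 µCi [3H]thymidine per well. Cells washed with cold PBS, fixed in methanol/acetic acid, solubilized, scintillation counted. IC50 ± SEM over replicate trials; na means no activity at 10^-4 M.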
Sequence of Gastrin-releasing peptide receptor (Mus musculus) (P21729 whole entry): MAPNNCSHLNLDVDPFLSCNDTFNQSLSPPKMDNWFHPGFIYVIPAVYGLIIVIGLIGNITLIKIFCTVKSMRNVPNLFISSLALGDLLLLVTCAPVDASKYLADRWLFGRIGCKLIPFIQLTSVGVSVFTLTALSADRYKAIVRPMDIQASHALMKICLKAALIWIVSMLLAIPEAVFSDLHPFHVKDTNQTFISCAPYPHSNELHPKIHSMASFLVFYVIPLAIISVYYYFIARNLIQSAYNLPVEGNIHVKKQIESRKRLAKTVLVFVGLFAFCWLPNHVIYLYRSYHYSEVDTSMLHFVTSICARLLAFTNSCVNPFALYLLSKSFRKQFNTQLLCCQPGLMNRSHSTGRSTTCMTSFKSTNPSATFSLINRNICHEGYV
Background: Dividing cells build labelled thymidine or BrdU into new DNA.
Turning to `CC(C)[C@H](NC(=O)[C@H](C)NC(=O)[C@H](Cc1c[nH]c2ccccc12)NC(=O)[C@H](Cc1c[nH]cn1)NC(=O)C1CCc2ccccc2C1)C(=O)N[C@H](C)C(=O)N[C@@H](Cc1c[nH]cn1)C(=O)N1CCC[C@@H]1CN[C@@H](Cc1ccccc1)C(N)=O` (some centres not stated), the Activity was found to be 4 nM.
`CC(C)[C@H](NC(=O)[C@H](C)NC(=O)[C@H](Cc1c[nH]c2ccccc12)NC(=O)[C@H](Cc1c[nH]cn1)NC(=O)Cc1cccc(C(F)(F)F)c1)C(=O)N[C@H](C)C(=O)N[C@@H](Cc1c[nH]cn1)C(=O)N1CCC[C@@H]1CN[C@@H](Cc1ccccc1)C(N)=O` showed an Activity of 260 nM.
Take `CC(C)[C@H](NC(=O)[C@H](C)NC(=O)[C@H](Cc1c[nH]c2ccccc12)NC(=O)[C@H](Cc1c[nH]cn1)NC(=O)CCc1ccccc1)C(=O)N(C)CC(=O)N[C@@H](Cc1c[nH]cn1)C(=O)N1CCC[C@H]1CN[C@@H](Cc1ccccc1)C(N)=O` (Hydrocinnamoyl-HWAV[Sar]H-{ProΨ(CH2NH)PheNH2}): the Activity worked out at 0.43 nM.
Compound `CC(C)[C@H](NC(=O)[C@H](C)NC(=O)[C@H](Cc1c[nH]c2ccccc12)NC(=O)[C@H](Cc1c[nH]cn1)NC(=O)CCc1cccc(C(F)(F)F)c1)C(=O)N[C@H](C)C(=O)N[C@@H](Cc1c[nH]cn1)C(=O)N1CCC[C@@H]1CN[C@@H](Cc1ccccc1)C(N)=O` yielded an Activity of 0.35 nM.
The result for `CC(C)[C@H](NC(=O)[C@H](C)NC(=O)[C@H](Cc1c[nH]c2ccccc12)NC(=O)[C@H](Cc1c[nH]cn1)NC(=O)c1cccc2ccccc12)C(=O)N[C@H](C)C(=O)N[C@@H](Cc1c[nH]cn1)C(=O)N1CCC[C@@H]1CN[C@@H](Cc1ccccc1)C(N)=O` reads 0.3 nM.
In turn, `CC(C)[C@H](NC(=O)[C@H](C)NC(=O)[C@H](Cc1c[nH]c2ccccc12)NC(=O)[C@H](Cc1c[nH]cn1)NC(=O)C[C@@H](C)c1ccccc1)C(=O)N[C@H](C)C(=O)N[C@@H](Cc1c[nH]cn1)C(=O)N1CCC[C@@H]1CN[C@@H](Cc1ccccc1)C(N)=O` displayed an Activity of 17 nM.
As for `CC(C)[C@H](NC(=O)[C@H](C)NC(=O)[C@H](Cc1c[nH]c2ccccc12)NC(=O)[C@H](Cc1c[nH]cn1)NC(=O)CCc1ccc(O)cc1)C(=O)N[C@H](C)C(=O)N[C@@H](Cc1c[nH]cn1)C(=O)N1CCC[C@@H]1CN[C@@H](Cc1ccccc1)C(N)=O` (Desaminotyrosyl-HWAV[dA]H-{dProψ(CH2NH)PheNH2}), the Activity is 0.16 nM.
`CCCCC(NC[C@H]1CCCN1C(=O)[C@H](Cc1cccs1)NC(=O)[C@@H](C)NC(=O)[C@@H](NC(=O)[C@H](C)NC(=O)[C@H](Cc1c[nH]c2ccccc12)NC(=O)[C@H](Cc1c[nH]cn1)NC(=O)CCc1ccccc1)C(C)C)C(N)=O` (some centres not stated) registered an Activity of 300 nM.
Compound `CC(C)[C@H](NC(=O)[C@H](C)NC(=O)[C@H](Cc1c[nH]c2ccccc12)NC(=O)[C@H](Cc1c[nH]cn1)NC(=O)CCc1ccccc1)C(=O)N[C@H](C)C(=O)N[C@@H](Cc1c[nH]cn1)C(=O)N1CCC[C@@H]1CN[C@@H](Cc1ccc2ccccc2c1)C(N)=O` showed an Activity of 40 nM.
Take `CC(C)[C@H](NC(=O)[C@H](C)NC(=O)[C@H](Cc1c[nH]c2ccccc12)NC(=O)[C@H](Cc1c[nH]cn1)NC(=O)C[C@H](C)c1ccccc1)C(=O)N[C@H](C)C(=O)N[C@@H](Cc1c[nH]cn1)C(=O)N1CCC[C@@H]1CN[C@@H](Cc1ccccc1)C(N)=O`: the Activity was 0.16 nM.
`CC(C)[C@H](NC(=O)[C@H](C)NC(=O)[C@H](Cc1c[nH]c2ccccc12)NC(=O)[C@H](Cc1c[nH]cn1)NC(=O)Cc1ccc(C(F)(F)F)cc1)C(=O)N[C@H](C)C(=O)N[C@@H](Cc1c[nH]cn1)C(=O)N1CCC[C@@H]1CN[C@@H](Cc1ccccc1)C(N)=O` showed an Activity of 200 nM.
In the case of `CC(C)[C@H](NC(=O)[C@H](C)NC(=O)[C@H](Cc1c[nH]c2ccccc12)NC(=O)[C@H](Cc1c[nH]cn1)NC(=O)c1cc2ccccc2cn1)C(=O)N[C@H](C)C(=O)N[C@@H](Cc1c[nH]cn1)C(=O)N1CCC[C@@H]1CN[C@@H](Cc1ccccc1)C(N)=O` it was 4 nM.

The values are drawn from ChEMBL document CHEMBL1127325, “Potent gastrin-releasing peptide (GRP) antagonists derived from GRP (19-27) with a C-terminal DPro psi [CH2NH]Phe-NH2 and N-terminal aromatic residues” (J Med Chem, 1994).
